Consider 20 molecules from ChEMBL document CHEMBL3868585, “Absolute Configuration of Dihydro-β-agarofuran Sesquiterpenes from Maytenus jelskii and Their Potential Antitumor-Promoting Effects” (J Nat Prod, 2016).

What all share (format): cell-based
Holding throughout (conditions): human gammaherpesvirus 4

Assay [1] deals with Raji. Briefly: Inhibition of TPA-induced EBV-early antigen activation in human Raji cells assessed as remaining activity at 100 molar ratio per TPA after 48 hrs by immunofluorescence method relative to TPA. The procedure, abridged: (§1)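 Raji cells (EBV genome-carrying, virus nonproducer) grown in RPMI1640 with 10% FBS; 1 × 10^6 cells incubated 48 h at 37 °C in 1 mL medium with n-butyric acid (4 mmol), TPA (32 pmol) in DMSO, and test compound in 5 μL DMSO at 10, 100, 500 or 1000 mol ratio/TPA. EA-positive cells detected by indirect immunofluorescence with NPC patient serum, ≥500 cells counted; triplicates, expressed relative to butyrate+TPA control (100%).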

Assay [2] concerns Raji. Briefly: Inhibition of TPA-induced EBV-early antigen activation in human Raji cells after 48 hrs by immunofluorescence method relative to TPA. In outline:
as §1

Assay [3] has as its system Raji. Put plainly: Inhibition of TPA-induced EBV-early antigen activation in human Raji cells assessed as cell viability at 1000 molar ratio per TPA after 48 hrs by trypan blue staining method. In outline: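 Raji cells treated 48 h at 37 °C with n-butyric acid (4 mmol), TPA (32 pmol) and test compound in DMSO at 1000 mol ratio/TPA; viability determined by Trypan Blue staining.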

The test system of assay [4] is Raji. Put plainly: Inhibition of TPA-induced EBV-early antigen activation in human Raji cells at 500 molar ratio per TPA after 48 hrs by immunofluorescence method relative to TPA. In outline: as §1
Assay [5] concerns Raji. Put plainly: Inhibition of TPA-induced EBV-early antigen activation in human Raji cells at 10 molar ratio per TPA after 48 hrs by immunofluorescence method relative to TPA. The procedure, abridged: as §1
The subject of assay [6] is Raji. Briefly: Inhibition of TPA-induced EBV-early antigen activation in human Raji cells at 100 molar ratio per TPA after 48 hrs by immunofluorescence method relative to TPA. In outline: as §1
Assay [7] relates to Raji. Put plainly: Inhibition of TPA-induced EBV-early antigen activation in human Raji cells at 1000 molar ratio per TPA after 48 hrs by immunofluorescence method relative to TPA. The procedure, abridged:
as §1

SMILES strings stand for the structures. A value given as a limit tells only on which side of the number the result lay.

Consider `CC(=O)O[C@H]1[C@H](OC(=O)c2ccccc2)[C@@]2(C)[C@@H](OC(=O)/C=C/c3ccccc3)[C@@H](O)[C@@H]3[C@@H](OC(C)=O)[C@]2(OC3(C)C)[C@@](C)(O)[C@H]1OC(C)=O`, for which, in the assay on Raji [1], the Activity stood at 88.6%. Moreover, the inhibition result with Raji [2] is “Dose-dependent effect”. Besides, the Cell viability in the assay on Raji [3] is over 60%.

As for `CC(=O)O[C@H]1[C@@H]2C[C@@]3(OC2(C)C)[C@](C)([C@H]1OC(=O)c1ccccc1)[C@@H](OC(=O)c1ccccc1)[C@H](OC(C)=O)[C@H](OC(C)=O)[C@]3(C)O`, the Activity in the assay on Raji [1] is 79.3%. In addition, the inhibition result in the assay with Raji [2] was “Dose-dependent effect”. Further, the Cell viability with Raji [3] is over 60%.

In the case of `CC(=O)O[C@H]1[C@H](OC(=O)c2ccccc2)[C@@]2(C)[C@@H](OC(=O)/C=C/c3ccccc3)[C@@H](O)[C@@H]3[C@@H](O)[C@]2(OC3(C)C)[C@@](C)(O)[C@H]1OC(C)=O`, the Activity in the assay with Raji [1] was 85%. The inhibition entry in the assay with Raji [2] was “Dose-dependent effect”. For the same molecule, in the assay on Raji [3], the Cell viability was over 60%.

In the case of `CC(=O)O[C@@H]1C[C@](C)(O)[C@@]23C[C@@H](C[C@H](OC(=O)c4ccccc4)[C@]2(C)[C@H]1OC(=O)c1ccco1)C(C)(C)O3`, the inhibition entry with Raji [2] is “Dose-dependent effect”. In addition, in the assay on Raji [3], the Cell viability is over 60%.

For `CC(=O)O[C@H]1[C@H](OC(=O)c2ccccc2)C[C@](C)(O)[C@]23OC(C)(C)[C@H](C[C@H](OC(=O)c4ccco4)[C@]12CO)[C@H]3OC(=O)c1ccccc1`, the Activity in the assay with Raji [1] is 82.2%. Moreover, in the assay with Raji [2], the inhibition entry is “Dose-dependent effect”. For the same molecule, the Cell viability in the assay on Raji [3] was over 60%.

Consider `CC(=O)O[C@H]1[C@H](OC(=O)c2ccccc2)C[C@](C)(O)[C@]23OC(C)(C)[C@H](C[C@H](OC(=O)c4ccco4)[C@]12C)[C@H]3OC(=O)c1ccccc1`, for which the inhibition entry in the assay with Raji [2] is “Dose-dependent effect”. The Cell viability with Raji [3] is over 60%.

Turning to `CC(=O)O[C@@H]1[C@H](OC(C)=O)[C@@H](C)[C@@]23C[C@@H](C[C@H](OC(=O)c4ccccc4)[C@]2(C)[C@H]1OC(=O)c1ccco1)C(C)(C)O3`, the inhibition result with Raji [2] is “Dose-dependent effect”. The Cell viability in the assay with Raji [3] is over 60%.

As for `CC(=O)O[C@@H]1[C@H](O)[C@@H](C)[C@]23OC(C)(C)[C@H](C[C@H](OC(=O)/C=C/c4ccccc4)[C@]2(C)[C@H]1OC(=O)c1ccccc1)[C@H]3O`, in the assay on Raji [2], the inhibition result is “Dose-dependent effect”. The Cell viability with Raji [3] is over 60%.

As for `CC(=O)O[C@H]1[C@H](OC(=O)c2ccco2)[C@@]2(C)[C@@H](OC(=O)c3ccccc3)C[C@@H]3C[C@]2(OC3(C)C)[C@@](C)(O)[C@H]1OC(C)=O`, the inhibition result in the assay on Raji [2] was “Dose-dependent effect”. Moreover, the Cell viability in the assay on Raji [3] was over 60%.

For the molecule `CC(=O)O[C@@H]1[C@H](O)[C@@H](C)[C@]23OC(C)(C)[C@H]([C@H](OC(C)=O)[C@H](OC(=O)c4ccccc4)[C@]2(C)[C@H]1OC(=O)c1ccccc1)[C@H]3O`, the inhibition in the assay on Raji [4] was 69.9%; in the assay with Raji [2] it was “Dose-dependent effect”; in the assay with Raji [5], 2.2%; in the assay with Raji [6], 23.7%; in the assay on Raji [7], 100%. Further, the Activity with Raji [1] came to 76.3%. For the same molecule, the Cell viability in the assay with Raji [3] was over 60%.

As for `CC(=O)O[C@@H]1[C@H](O)[C@@H](C)[C@]23OC(C)(C)[C@H](C[C@H](OC(=O)c4ccccc4)[C@]2(C)[C@H]1OC(=O)c1ccccc1)[C@H]3OC(C)=O`, the Activity in the assay on Raji [1] was found to be 81%. In addition, in the assay on Raji [2], the inhibition entry was “Dose-dependent effect”. The Cell viability in the assay with Raji [3] is over 60%.

With `CC1(C)O[C@]23C[C@H]1C[C@H](OC(=O)c1ccccc1)[C@]2(C)[C@@H](OC(=O)c1ccco1)CC[C@]3(C)O`, in the assay with Raji [2], the inhibition result is “Dose-dependent effect”. Also, in the assay on Raji [3], the Cell viability is over 60%.

As for `CC(=O)O[C@H]1[C@H](OC(=O)c2ccccc2)[C@@]2(C)[C@@H](OC(=O)/C=C/c3ccccc3)C[C@@H]3[C@@H](OC(C)=O)[C@]2(OC3(C)C)[C@@](C)(O)[C@H]1OC(=O)c1cccnc1`, in the assay on Raji [2], the inhibition result is “Dose-dependent effect”. Also, the Cell viability in the assay with Raji [3] is over 60%.

Regarding `CC(=O)O[C@H]1[C@H](OC(=O)c2ccccc2)[C@@]2(C)[C@@H](OC(=O)/C=C/c3ccccc3)[C@@H](O)[C@@H]3C[C@]2(OC3(C)C)[C@@](C)(O)[C@H]1OC(C)=O`, in the assay with Raji [2], the inhibition entry was “Dose-dependent effect”. The Cell viability in the assay on Raji [3] is over 60%.

`CC(=O)O[C@@H]1[C@H](O)[C@@H](C)[C@]23OC(C)(C)[C@H]([C@H](OC(C)=O)[C@H](OC(=O)c4ccccc4)[C@]2(C)[C@H]1OC(=O)c1ccoc1)[C@H]3OC(C)=O`: in the assay on Raji [1], the Activity was determined as 87%. The inhibition result with Raji [2] is “Dose-dependent effect”. Further, the Cell viability in the assay on Raji [3] is over 60%.

As for `CC(=O)O[C@H]1[C@H](OC(=O)c2ccccc2)[C@@]2(C)[C@@H](OC(=O)/C=C/c3ccccc3)C[C@]3(O)C[C@]2(OC3(C)C)[C@@](C)(O)[C@H]1OC(C)=O`, in the assay on Raji [2], the inhibition entry is “Dose-dependent effect”. Moreover, the Cell viability in the assay with Raji [3] is over 60%.

`CC(=O)OC[C@]12[C@@H](OC(=O)c3ccco3)C[C@@H]3[C@@H](OC(=O)c4ccccc4)[C@]1(OC3(C)C)[C@@](C)(O)C[C@@H](OC(C)=O)[C@@H]2OC(C)=O`: the Activity with Raji [1] came out at 81.9%. In addition, the inhibition result in the assay with Raji [2] is “Dose-dependent effect”. Moreover, in the assay with Raji [3], the Cell viability was over 60%.

`CC(=O)O[C@@H]1C[C@](C)(O)[C@@]23C[C@@H](C[C@H](OC(=O)/C=C/c4ccccc4)[C@]2(C)[C@H]1OC(=O)c1ccco1)C(C)(C)O3`: the inhibition entry with Raji [2] is “Dose-dependent effect”. Also, the Cell viability with Raji [3] is over 60%.

Regarding `CC(=O)O[C@@H]1[C@H](O)[C@@H](C)[C@]23OC(C)(C)[C@H](C[C@H](OC(=O)/C=C/c4ccccc4)[C@]2(C)[C@H]1OC(=O)c1ccccc1)[C@H]3OC(C)=O`, in the assay with Raji [2], the inhibition entry was “Dose-dependent effect”. In addition, the Cell viability with Raji [3] is over 60%.

With `CC(=O)O[C@@H]1[C@H](O)[C@@H](C)[C@]23OC(C)(C)[C@H]([C@H](OC(C)=O)[C@H](OC(=O)c4ccccc4)[C@]2(C)[C@H]1OC(=O)c1ccccc1)[C@H]3OC(C)=O`, the Activity in the assay on Raji [1] worked out at 79.5%. The inhibition entry in the assay with Raji [2] was “Dose-dependent effect”. Also, the Cell viability in the assay on Raji [3] is over 60%.

The inhibition is the share of the control response that was lost under treatment.
